In ChEMBL document CHEMBL1681759, “Synthesis and biological evaluation of benzimidazole-5-carbohydrazide derivatives as antimalarial, cytotoxic and antitubercular agents” (Bioorg Med Chem, 2011):
Values after ≈ are worked out from the molar mass of the structure shown.

Legend:
[1] = system: Plasmodium berghei; assay: Antimalarial activity against chloroquine-susceptible Plasmodium berghei ANKA assessed as inhibition of trophozoite extract-mediated mouse hemoglobin hydrolysis at 10 mM after 18 hrs by SDS-PAGE; format: functional
Summary of the method: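 Trophozoite extract came from P. berghei-infected mouse blood at 30–50% parasitemia: RBCs percoll-purified (80–70%), saponin-lysed, then freeze–thawed three times. Substrate was native haemoglobin from uninfected mouse erythrocytes lysed in water. The mix held GSH and acetate buffer (0.2 M, pH 5.4). Compound was added in DMSO and incubated 37 °C, 18 h. Reactions were stopped with reduced sample buffer.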

[2] = Inhibition of beta-hematin formation assessed as inhibition of […] polymerization at […] after 48 hrs; format: functional
Summary of the method: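 Hemin chloride (50 µL, 4 mM in DMSO) was mixed in triplicate with compound in DMSO; water or DMSO served as controls. Reaction was started with acetate buffer (0.2 M, pH 4.4) and run 37 °C for 48 h. The pellet was DMSO-washed twice, dissolved in 0.2 N NaOH, diluted 1:2 in 0.1 N NaOH, and read at 405 nm as % inhibition of FP polymerization.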

[3] = system: Plasmodium berghei; assay: Antimalarial activity against chloroquine-susceptible Plasmodium berghei ANKA infected in Balb-C mouse assessed as inhibition parasitemia at 20 mg/kg, ip qd for 4 days […]; format: functional; settings: 96 h, route intraperitoneal
Summary of the method: (§1)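 Balb-C mice (18–23 g, n = 6) were infected iv in the caudal vein with 10⁶ P. berghei ANKA-infected RBCs. Dosing started 2 h post-infection: 20 mg/kg ip once daily for 4 days, DMSO stock diluted in Saline-Tween 20 (2%). Chloroquine 25 mg/kg served as positive control; untreated mice were controls. Parasitemia was read on day 4 from Giemsa smears, and survival days were recorded.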

[4] = system: Plasmodium berghei; assay: Antimalarial activity against chloroquine-susceptible Plasmodium berghei ANKA infected in Balb-C mouse; format: functional, organism-based; summary of the method: as §1
[5] = system: Plasmodium berghei; assay: Antimalarial activity against chloroquine-susceptible Plasmodium berghei ANKA infected in Balb-C mouse assessed as mouse survival days at 20 mg/kg, ip qd for 4 days […] relative to untreated control; format: functional; settings: route intraperitoneal
[6] = system: Mycobacterium tuberculosis; assay: Antimycobacterial activity against Mycobacterium tuberculosis H37Rv after 5 days by tetrazolium microplate assay; format: functional; settings: 120 h
Summary of the method: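 Tetrazolium microplate assay run in 7H9GC broth. DMSO stocks (4 mg/mL) were diluted to final 0.4–25 µg/mL. Isoniazid (0.125–32 µg/mL) and rifampin (0.063–16 µg/mL) were positive controls; inoculum-only and DMSO controls were included. Plates were incubated 5 days at 37 °C, then an MTT-Tween 80 mix was added and incubation continued 24 h at 37 °C. Run in triplicate. MIC = lowest concentration preventing the yellow-to-purple colour change.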

Row | SMILES | inhibition at 10000 µM [1] [%] | inhibition [2] [%] | inhibition in vivo at 20 mg/kg [3] [%] | IC50 [4] [µM] | Survival [5] [days] | MIC [6] [µg/mL]
1 | O=C(NNC(=O)c1ccc2[nH]c(-c3ccc([N+](=O)[O-])o3)nc2c1)c1ccc(Cl)cc1 | 33.8 | 59.6 | 27.4 | 23.4 | 9.8 | 
2 | O=C(NNC(=O)c1ccc2[nH]c(-c3ccc([N+](=O)[O-])o3)nc2c1)c1cccc(Cl)c1 | 39 | 73.4 | 3.38 | 10.3 | 12.4 | 
3 | CCN(CC)CCCC(C)Nc1ccnc2cc(Cl)ccc12 (centres undefined) [CHLOROQUINE] | 24.1 | 94.2 | 1.3 |  | >30 | 
4 | O=C(NNC(=O)c1ccc2[nH]c(-c3ccc([N+](=O)[O-])s3)nc2c1)c1ccccc1 | 39.2 | 86.2 | 10.1 | 10.8 | 12 | 
5 | NNC(=O)c1ccncc1 [ISONIAZID] |  |  |  |  |  | 0.125 (≈ 0.911 µM)
6 | CC(=O)N[C@@H](CC(C)C)C(=O)N[C@@H](CC(C)C)C(=O)N[C@H](C=O)CCCNC(=N)N [LEUPEPTIN] | 91.6 |  |  |  |  | 
7 | COc1ccc(C(=O)NNC(=O)c2ccc3[nH]c(-c4ccc([N+](=O)[O-])s4)nc3c2)cc1OC | 38.2 | 70.8 | 16.1 | 21.4 | 13.8 | 
8 | O=C(NNC(=O)c1ccc2[nH]c(-c3ccc([N+](=O)[O-])s3)nc2c1)c1ccc(Cl)cc1 | 12.7 | 25.5 | 13.5 |  | 10.8 | 
9 | O=C(O)c1ccc2[nH]c(-c3ccc([N+](=O)[O-])s3)nc2c1 | 0 | 57.6 | 11.5 | 21.1 | 12.2 | 
10 | CC(C)CC(=O)N[C@H](C(=O)N[C@H](C(=O)N[C@@H](CC(C)C)[C@@H](O)CC(=O)N[C@@H](C)C(=O)N[C@@H](CC(C)C)[C@@H](O)CC(=O)O)C(C)C)C(C)C [PEPSTATIN] | 95.5 |  |  |  |  | 
11 | O=C(NNC(=O)c1cc2ccccc2cc1O)c1ccc2[nH]c(-c3ccc([N+](=O)[O-])o3)nc2c1 | 12.9 | 31.7 |  |  |  | 
12 | O=C(NNC(=O)c1ccc2[nH]c(-c3ccc([N+](=O)[O-])s3)nc2c1)c1cccc(Cl)c1 | 44.9 | 78.6 | 27.2 | 16 | 7.4 | 
13 | O=CNNC(=O)c1ccc2[nH]c(-c3ccc([N+](=O)[O-])s3)nc2c1 | 36.2 | 87.4 | 18.7 | 9.88 | 10.04 | 
14 | CO[C@H]1/C=C/O[C@@]2(C)Oc3c(C)c(O)c4c(O)c(c(/C=N/N5CCN(C)CC5)c(O)c4c3C2=O)NC(=O)/C(C)=C\C=C\[C@H](C)[C@H](O)[C@@H](C)[C@@H](O)[C@@H](C)[C@H](OC(C)=O)[C@@H]1C [RIFAMPIN] |  |  |  |  |  | 0.063 (≈ 0.0766 µM)
15 | O=C(NNC(=O)c1ccc2[nH]c(-c3ccc([N+](=O)[O-])s3)nc2c1)c1cccc(Oc2ccccc2)c1 | 0 | 76.5 | 7.28 | 19.1 | 11 | 
